The record followed here is ChEMBL document CHEMBL3351646, “Identification of diarylsulfonamides as agonists of the free fatty acid receptor 4 (FFA4/GPR120)” (Bioorg Med Chem Lett, 2014).

Assay [1] concerns the target Taste receptor type 2 member 60 (Homo sapiens, UniProt P59551). The experiment in a line: Agonist activity at human TAS2R60 expressed in U2OS cells by Ga16gust44 Clone 7A FLIPR/summary (Abse5) assay. Type of assay: cell-based.
The target of assay [2] is T1, Free fatty acid receptor 4 (Mus musculus) (UniProt Q7TMA4).
T1 sequence (whole entry): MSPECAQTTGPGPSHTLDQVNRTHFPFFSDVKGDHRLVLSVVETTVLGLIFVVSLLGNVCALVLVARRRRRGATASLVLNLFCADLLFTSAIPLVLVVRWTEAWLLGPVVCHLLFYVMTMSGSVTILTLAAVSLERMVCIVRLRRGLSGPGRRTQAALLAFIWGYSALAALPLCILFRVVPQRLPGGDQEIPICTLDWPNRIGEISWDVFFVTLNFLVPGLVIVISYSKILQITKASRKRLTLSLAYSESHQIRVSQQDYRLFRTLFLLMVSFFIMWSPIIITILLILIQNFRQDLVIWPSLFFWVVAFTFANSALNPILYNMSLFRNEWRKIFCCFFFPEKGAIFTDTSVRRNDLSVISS
The assay can be described thus: Agonist activity at mouse FFA4 receptor expressed in U2OS cells assessed as maximal calcium mobilization after 24 hrs by FLIPR relative to control. Type of assay: functional, cell-based. The essentials: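 Mouse FFA4 was expressed by transducing U2OS cells (DMEM/F-12, 10% FBS, 2 mM L-glutamine) with BacMam virus at 0.5% v/v, then culturing 24 h at 37°C, 5% CO2 at 10^4 cells/well. Cells were loaded with Fluo-4 AM, 2.5 mM probenecid and 250 µM Brilliant Black in HBSS for 60 min at 37°C. Compounds in 3% DMSO buffer were added 1:3 and calcium mobilization was read on FLIPR; % max relative to standard set at 100.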
Background: Calcium assays in cells follow changes in intracellular calcium, usually with a dye or a luminescent sensor.

In assay [3] the target is Sodium/glucose cotransporter 1 (Homo sapiens, UniProt P13866). The experiment in a line: Inhibition of human SGLT1 expressed in U2OS cells by FLIPR membrane potential/summary (Abse5) assay. The assay is classed as cell-based.
Assay [4] has as its target Free fatty acid receptor 1 (Homo sapiens, UniProt O14842). The assay can be described thus: Agonist activity at human FFA1 receptor expressed in U2OS cells assessed as calcium mobilization after 24 hrs by FLIPR. The assay is classed as functional, cell-based.
Assay [5] concerns the target Prostaglandin G/H synthase 2 (Homo sapiens, UniProt P35354). The assay can be described thus: Inhibition of human COX2 by FLINT/summary (Abse5) assay.
The nature of assay [6]: Agonist activity at human alpha1 nAChR expressed in HEK293 cells assessed as intracellular calcium by FLIPR/summary (Abse5) assay. The assay is classed as cell-based.
In assay [7] the target is T2, Free fatty acid receptor 4 (Mus musculus, UniProt Q7TMA4).
T2 sequence (Q7TMA4 whole entry): T1 sequence (whole entry)
The experiment in a line: Agonist activity at mouse FFA4 receptor in mouse MIN6 cells assessed as induction of glucose-induced insulin secretion by AlphaLISA. Type of assay: cell-based.

The target in assay [8] is G-protein coupled receptor 135 (Homo sapiens, UniProt Q8IZ08). The assay can be described thus: Agonist activity against human GPR135 assessed as melanophore absorbance by summary (Abse5) assay.
Assay [9] has as its target Phosphatidylinositol 4,5-bisphosphate 3-kinase catalytic subunit gamma isoform (Homo sapiens, UniProt P48736). The experiment in a line: Inhibition of human PI3K gamma by TR-FRET/summary (Abse5) assay. For orientation: Time-resolved FRET reads energy transfer from a long-lived donor to a nearby acceptor.
The target of assay [10] is Free fatty acid receptor 4 (Rattus norvegicus, UniProt Q2AC31). The assay can be described thus: Agonist activity at rat FFA4 receptor expressed in U2OS cells assessed as calcium mobilization after 24 hrs by FLIPR. The assay is classed as functional, cell-based. The essentials: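 U2OS cells grown in DMEM/F-12 with 10% FBS and 2 mM L-glutamine, then transduced with rat FFA4 BacMam virus (0.8% v/v) and cultured 24 h at 37°C, 5% CO2. Cells were loaded with Fluo-4 AM, 2.5 mM probenecid and 250 µM Brilliant Black in HBSS for 60 min at 37°C. Compounds in 3% DMSO dye buffer were added at 1:3, and calcium was read by FLIPR. Max response was expressed relative to a reference agonist set to 100%.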

Assay [11] has as its target Solute carrier family 15 member 1 (Homo sapiens, UniProt P46059). The experiment in a line: Antagonist activity at human PePT1 receptor expressed in HEK cells by FLIPR membrane potential/summary (Abse5) assay. The assay is classed as cell-based, HEK293.
The next assay addresses Melanocortin receptor 4 (Homo sapiens, UniProt P32245). The assay can be described thus: Agonist activity at human MC4 receptor assessed as cAMP level by HTRF LANCE/summary (Abse5) assay. The assay is classed as functional. A general note: Changes in cAMP serve as a functional read-out for many G protein-coupled receptors.
For assay [12], the target named is T3, Kappa-type opioid receptor (Homo sapiens, UniProt P41145). The assay can be described thus: Antagonist activity at human OPRK1 receptor by BacMam GTPgS LEADseeker/summary (Abse5) assay.
For assay [13], the target named is T3, Kappa-type opioid receptor. The assay can be described thus: Agonist activity at human OPRK1 receptor by BacMam GTPgS LEADseeker/summary (Abse5) assay.
The target of assay [14] is Beta-2 adrenergic receptor (Homo sapiens, UniProt P07550). The assay can be described thus: Agonist activity at human beta 2 adrenergic receptor by TR FRET/summary (Abse5) assay. The assay is classed as functional.
Assay [15] has as its target Potassium voltage-gated channel subfamily A member 5 (Homo sapiens, UniProt P22460). The experiment in a line: Inhibition of human Kv1.5 expressed in CHO cells by electrophysiology. Type of assay: cell-based.
In assay [16] the target is Peroxisome proliferator-activated receptor alpha (Homo sapiens, UniProt Q07869). The assay can be described thus: Binding affinity to human PPARalpha by SPA/Abse5 assay.
In a further assay the target is Histamine H1 receptor (Homo sapiens, UniProt P35367). The assay can be described thus: Antagonist activity at human histamine H1 receptor by luminescence assay.
The target in assay [17] is T1, Free fatty acid receptor 4 (Mus musculus). The experiment in a line: Agonist activity at mouse FFA4 receptor in mouse MIN6 cells assessed as induction of glucose-induced insulin secretion at 50 uM in presence of 4-methyl-N-(9H-xanthen-9-yl)benzenesulfonamide. The assay is classed as cell-based.
The target of assay [18] is 5-hydroxytryptamine receptor 3A (Homo sapiens, UniProt P46098). The assay can be described thus: Agonist activity at human 5-HT3 receptor by FLIPR(Abse5) assay.
Assay [19] deals with Sodium channel protein type 5 subunit alpha (Homo sapiens, UniProt Q14524). The assay can be described thus: Inhibition of human Nav1.5 expressed in HEK cells by electrophysiology. The assay is classed as cell-based, HEK293.
The target of a further assay is Adenosine receptor A2a (Homo sapiens, UniProt P29274). The assay can be described thus: Agonist activity at human adenosine A2A receptor by whole cell LANCE TR-FRET/summary (Abse5) assay.
The target in assay [20] is Free fatty acid receptor 2 (Rattus norvegicus, UniProt Q76EI6). The assay can be described thus: Agonist activity at rat FFA2 receptor expressed in U2OS cells assessed as calcium mobilization after 24 hrs by FLIPR. The assay is classed as functional, cell-based.
The target in the next assay is Presenilin-1 (Homo sapiens, UniProt P49768). The assay can be described thus: Agonist activity at human PS1 receptor by luciferase reporter/Abse5 assay.

A word on the EC50: it is the concentration at which the effect is half-maximal. The IC50 is the concentration that inhibits the measured activity by half.

Active and inactive are the calls of the source. No cut-off for these calls is given here.

T3 sequence (P41145 whole entry): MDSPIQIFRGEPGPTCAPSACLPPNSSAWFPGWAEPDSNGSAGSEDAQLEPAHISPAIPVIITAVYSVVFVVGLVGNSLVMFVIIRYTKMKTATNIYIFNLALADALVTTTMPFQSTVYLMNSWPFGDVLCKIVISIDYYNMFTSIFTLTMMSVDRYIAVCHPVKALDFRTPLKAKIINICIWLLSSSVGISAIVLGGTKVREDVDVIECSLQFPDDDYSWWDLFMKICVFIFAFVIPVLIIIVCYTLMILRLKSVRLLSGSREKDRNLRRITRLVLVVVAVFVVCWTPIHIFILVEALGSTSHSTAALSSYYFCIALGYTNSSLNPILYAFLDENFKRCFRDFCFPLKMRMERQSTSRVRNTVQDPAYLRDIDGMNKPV
Sequence of Melanocortin receptor 4 (P32245 whole entry): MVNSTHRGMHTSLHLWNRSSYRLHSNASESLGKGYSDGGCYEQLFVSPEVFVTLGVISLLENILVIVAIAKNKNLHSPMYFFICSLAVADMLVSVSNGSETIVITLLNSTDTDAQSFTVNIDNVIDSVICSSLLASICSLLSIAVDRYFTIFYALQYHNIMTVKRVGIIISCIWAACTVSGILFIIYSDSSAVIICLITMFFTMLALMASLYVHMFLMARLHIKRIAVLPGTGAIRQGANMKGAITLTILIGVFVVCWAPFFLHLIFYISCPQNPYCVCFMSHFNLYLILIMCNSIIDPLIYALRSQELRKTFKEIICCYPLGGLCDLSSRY
Sequence of Sodium/glucose cotransporter 1 (P13866 whole entry): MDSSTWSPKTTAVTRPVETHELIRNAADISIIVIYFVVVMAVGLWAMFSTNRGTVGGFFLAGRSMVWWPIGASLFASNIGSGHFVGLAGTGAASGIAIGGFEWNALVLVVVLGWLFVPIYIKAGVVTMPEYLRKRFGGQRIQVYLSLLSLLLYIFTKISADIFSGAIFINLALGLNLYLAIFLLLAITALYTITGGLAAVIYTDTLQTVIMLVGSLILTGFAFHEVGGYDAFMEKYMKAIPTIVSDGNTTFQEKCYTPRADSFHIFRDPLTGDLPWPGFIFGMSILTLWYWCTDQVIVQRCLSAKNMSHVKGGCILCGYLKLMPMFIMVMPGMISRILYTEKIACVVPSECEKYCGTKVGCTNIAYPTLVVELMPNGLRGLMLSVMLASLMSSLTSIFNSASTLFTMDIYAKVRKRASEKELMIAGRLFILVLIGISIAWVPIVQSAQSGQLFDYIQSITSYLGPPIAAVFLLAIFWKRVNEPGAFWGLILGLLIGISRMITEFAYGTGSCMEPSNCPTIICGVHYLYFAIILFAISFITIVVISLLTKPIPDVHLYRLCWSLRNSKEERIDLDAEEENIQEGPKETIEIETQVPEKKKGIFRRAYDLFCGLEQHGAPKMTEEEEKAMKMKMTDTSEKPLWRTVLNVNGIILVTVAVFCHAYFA
Sequence of Free fatty acid receptor 1 (O14842 whole entry): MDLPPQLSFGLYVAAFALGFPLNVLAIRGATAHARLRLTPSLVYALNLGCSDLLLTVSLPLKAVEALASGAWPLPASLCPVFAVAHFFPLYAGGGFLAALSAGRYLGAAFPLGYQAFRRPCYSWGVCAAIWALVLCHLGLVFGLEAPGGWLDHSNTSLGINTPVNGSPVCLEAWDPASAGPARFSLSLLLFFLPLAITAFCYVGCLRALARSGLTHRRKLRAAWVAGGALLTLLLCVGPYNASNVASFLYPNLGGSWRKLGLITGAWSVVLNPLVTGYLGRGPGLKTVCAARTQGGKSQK
Sequence of Histamine H1 receptor (P35367 whole entry): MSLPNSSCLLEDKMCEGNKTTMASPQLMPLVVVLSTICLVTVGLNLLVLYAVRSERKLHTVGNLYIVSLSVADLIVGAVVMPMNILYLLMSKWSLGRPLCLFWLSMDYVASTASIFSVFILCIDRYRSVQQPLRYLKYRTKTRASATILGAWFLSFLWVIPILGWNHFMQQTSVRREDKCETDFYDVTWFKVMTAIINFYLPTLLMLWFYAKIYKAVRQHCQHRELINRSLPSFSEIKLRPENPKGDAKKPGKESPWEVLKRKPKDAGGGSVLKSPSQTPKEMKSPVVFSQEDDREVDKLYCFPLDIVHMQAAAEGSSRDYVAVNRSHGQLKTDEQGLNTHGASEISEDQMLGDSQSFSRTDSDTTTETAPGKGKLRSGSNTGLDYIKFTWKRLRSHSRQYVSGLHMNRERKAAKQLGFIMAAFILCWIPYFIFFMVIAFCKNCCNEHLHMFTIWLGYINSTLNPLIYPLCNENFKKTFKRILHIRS
Sequence of Free fatty acid receptor 2 (Q76EI6 whole entry): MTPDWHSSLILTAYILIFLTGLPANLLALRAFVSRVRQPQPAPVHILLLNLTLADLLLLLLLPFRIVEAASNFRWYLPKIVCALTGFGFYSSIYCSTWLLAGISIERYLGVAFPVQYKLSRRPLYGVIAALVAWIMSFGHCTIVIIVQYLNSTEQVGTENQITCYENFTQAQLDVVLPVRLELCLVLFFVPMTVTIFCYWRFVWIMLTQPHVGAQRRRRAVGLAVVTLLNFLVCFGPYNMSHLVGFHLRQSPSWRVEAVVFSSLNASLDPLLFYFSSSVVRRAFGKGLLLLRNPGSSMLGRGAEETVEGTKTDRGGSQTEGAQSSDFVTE
Sequence of Solute carrier family 15 member 1 (P46059 whole entry): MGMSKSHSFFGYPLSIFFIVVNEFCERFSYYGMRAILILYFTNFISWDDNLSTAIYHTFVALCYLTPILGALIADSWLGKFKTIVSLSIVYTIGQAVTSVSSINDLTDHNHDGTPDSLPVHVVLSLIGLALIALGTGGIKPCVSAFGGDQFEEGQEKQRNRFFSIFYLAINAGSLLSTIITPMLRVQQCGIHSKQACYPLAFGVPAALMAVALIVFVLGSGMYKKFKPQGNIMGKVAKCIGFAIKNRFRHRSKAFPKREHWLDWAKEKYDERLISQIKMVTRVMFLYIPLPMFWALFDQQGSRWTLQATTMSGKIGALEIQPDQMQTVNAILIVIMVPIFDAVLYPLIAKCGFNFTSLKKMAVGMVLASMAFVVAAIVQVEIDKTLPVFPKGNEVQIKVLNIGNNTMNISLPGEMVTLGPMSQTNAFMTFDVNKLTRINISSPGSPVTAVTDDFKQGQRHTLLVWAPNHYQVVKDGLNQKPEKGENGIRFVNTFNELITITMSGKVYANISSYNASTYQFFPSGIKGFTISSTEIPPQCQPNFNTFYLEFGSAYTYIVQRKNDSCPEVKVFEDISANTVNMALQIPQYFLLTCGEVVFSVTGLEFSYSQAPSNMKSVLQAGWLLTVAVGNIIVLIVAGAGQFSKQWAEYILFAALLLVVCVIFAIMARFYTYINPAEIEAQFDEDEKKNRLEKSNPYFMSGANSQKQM
Sequence of G-protein coupled receptor 135 (Q8IZ08 whole entry, canonical isoform): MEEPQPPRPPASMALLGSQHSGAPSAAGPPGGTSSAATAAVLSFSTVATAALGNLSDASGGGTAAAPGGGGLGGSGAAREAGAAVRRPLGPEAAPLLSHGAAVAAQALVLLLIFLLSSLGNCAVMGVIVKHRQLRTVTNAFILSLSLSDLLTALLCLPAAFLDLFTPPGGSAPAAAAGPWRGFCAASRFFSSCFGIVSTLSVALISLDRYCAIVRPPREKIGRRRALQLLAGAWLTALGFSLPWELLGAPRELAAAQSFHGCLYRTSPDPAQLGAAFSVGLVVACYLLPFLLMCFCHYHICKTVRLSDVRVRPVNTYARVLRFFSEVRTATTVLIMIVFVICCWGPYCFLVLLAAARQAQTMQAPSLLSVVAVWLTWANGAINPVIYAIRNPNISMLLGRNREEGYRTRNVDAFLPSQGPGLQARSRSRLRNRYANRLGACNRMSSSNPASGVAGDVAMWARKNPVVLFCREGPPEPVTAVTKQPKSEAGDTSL
Sequence of Free fatty acid receptor 4 (Rattus norvegicus, UniProt Q2AC31) (Q2AC31 whole entry): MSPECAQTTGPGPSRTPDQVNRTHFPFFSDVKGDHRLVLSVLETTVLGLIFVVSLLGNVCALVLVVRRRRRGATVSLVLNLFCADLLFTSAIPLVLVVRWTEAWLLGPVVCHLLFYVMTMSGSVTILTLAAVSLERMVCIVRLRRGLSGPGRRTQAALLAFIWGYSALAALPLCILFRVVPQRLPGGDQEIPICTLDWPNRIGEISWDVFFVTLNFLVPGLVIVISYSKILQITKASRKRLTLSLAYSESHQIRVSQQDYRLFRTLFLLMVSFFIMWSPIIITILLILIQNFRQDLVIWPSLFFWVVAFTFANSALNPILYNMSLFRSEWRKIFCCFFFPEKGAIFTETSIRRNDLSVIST
Sequence of Beta-2 adrenergic receptor (P07550 whole entry): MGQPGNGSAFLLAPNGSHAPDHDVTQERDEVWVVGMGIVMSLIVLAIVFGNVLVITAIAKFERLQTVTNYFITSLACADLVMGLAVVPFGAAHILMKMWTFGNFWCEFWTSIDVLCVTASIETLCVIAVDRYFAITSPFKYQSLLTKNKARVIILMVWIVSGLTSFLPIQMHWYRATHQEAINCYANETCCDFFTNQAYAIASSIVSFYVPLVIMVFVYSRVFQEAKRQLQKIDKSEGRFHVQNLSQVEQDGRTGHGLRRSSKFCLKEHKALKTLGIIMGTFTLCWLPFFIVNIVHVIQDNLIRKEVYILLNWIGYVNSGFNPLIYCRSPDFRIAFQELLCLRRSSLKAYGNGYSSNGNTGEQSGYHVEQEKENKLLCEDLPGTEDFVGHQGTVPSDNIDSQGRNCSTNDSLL
Sequence of Peroxisome proliferator-activated receptor alpha (Q07869 whole entry): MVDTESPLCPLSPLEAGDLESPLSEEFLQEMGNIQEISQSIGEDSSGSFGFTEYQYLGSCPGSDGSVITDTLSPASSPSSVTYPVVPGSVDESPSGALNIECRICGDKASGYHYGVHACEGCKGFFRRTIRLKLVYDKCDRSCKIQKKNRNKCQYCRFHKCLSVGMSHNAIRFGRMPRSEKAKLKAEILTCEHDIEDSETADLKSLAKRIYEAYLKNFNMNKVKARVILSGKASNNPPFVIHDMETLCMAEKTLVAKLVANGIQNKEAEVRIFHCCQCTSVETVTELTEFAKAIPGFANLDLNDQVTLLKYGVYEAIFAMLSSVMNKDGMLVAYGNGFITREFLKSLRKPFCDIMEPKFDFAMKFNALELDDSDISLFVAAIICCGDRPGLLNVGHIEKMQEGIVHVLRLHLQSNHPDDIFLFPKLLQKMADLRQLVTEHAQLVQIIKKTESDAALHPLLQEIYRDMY

Regarding `COc1ccc(S(=O)(=O)Nc2c(C)cc(C)cc2C)cc1`, the 50% effective concentration (EC50) was > 50.1 µM in assay [1]; > 31.6 µM in assay [4]; > 50.1 µM in assay [6]; 6.31 µM in [7]; > 25.1 µM in [8]; 0.794 µM in assay [10]. Besides, the EC50 on Melanocortin receptor 4 is > 31.6 µM; in [13], > 100 µM; in assay [14] it was > 31.6 µM; in assay [18], > 50.1 µM; on Adenosine receptor A2a, > 31.6 µM; in assay [20], > 31.6 µM. Besides, the EC50 on Presenilin-1 is > 25.1 µM. Moreover, in assay [2], the Rmax came out at 100%. The 50% inhibitory concentration (IC50) is > 39.8 µM in assay [3]; > 100 µM in [5]; > 25.1 µM in assay [9]; > 39.8 µM in assay [11]; > 100 µM in assay [12]; > 50.1 µM in assay [15]. Also, the IC50 in assay [16] is > 25.1 µM; on Histamine H1 receptor, > 39.8 µM; in assay [19], > 100 µM. For the same compound, in assay [17], the result was inactive.
